Laboratory results published in ChEMBL document CHEMBL1153899, “Discovery of benzothiazole derivatives as efficacious and enterocyte-specific MTP inhibitors” (Bioorg Med Chem Lett, 2009).
Calls of active or inactive are those of the source. The calls are words filed in the database; no cut-off is given here.

Legend:
[1] = Cmax in Sprague-Dawley rat at 1 mg/kg, iv; assay type: ADME, organism-based; design: dose 1 mg/kg, route intravenous; settings: in vivo
[2] = AUC (0 to infinity) in Sprague-Dawley rat at 1 mg/kg, iv; assay type: ADME, organism-based; design: time infinity, dose 1 mg/kg, route intravenous; settings: plasma
[3] = Cmax in Sprague-Dawley rat at 3 mg/kg, po; assay type: ADME, organism-based; design: dose 3 mg/kg, route oral; settings: in vivo
[4] = Tmax in Sprague-Dawley rat at 3 mg/kg, po; assay type: ADME, organism-based; design: dose 3 mg/kg, route oral; settings: in vivo
How it was run: (§1)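 Rats dosed orally at 3 mg/kg; Cmax, Tmax, oral half-life and AUC determined from plasma, and oral bioavailability (%F) calculated against the 1 mg/kg IV bolus.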

[5] = Half life in Sprague-Dawley rat at 3 mg/kg, po; assay type: ADME, organism-based; design: dose 3 mg/kg, route oral; settings: in vivo
[6] = AUC (0 to infinity) in Sprague-Dawley rat at 3 mg/kg, po; assay type: ADME, organism-based; design: dose 3 mg/kg, route oral, time infinity; settings: plasma
[7] = Oral bioavailability in Sprague-Dawley rat at 3 mg/kg; assay type: ADME, organism-based; settings: in vivo; how it was run: as §1
[8] = AUC (0 to infinity) in Sprague-Dawley rat plasma at 3 mg/kg, po; assay type: ADME, organism-based; design: time infinity, dose 3 mg/kg, route oral
How it was run: (§2)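 Dose-proportionality PK in Sprague–Dawley rats (n = 3) given single oral doses of 3, 10, 30 or 100 mg/kg. Liver and plasma were sampled at 0.5, 1, 2, 4 and 8 h and assayed for drug concentration to derive Cmax, AUC(0–∞) and T1/2.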

[9] = AUC (0 to infinity) in Sprague-Dawley rat plasma at 10 mg/kg, po; assay type: ADME, organism-based; design: time infinity, dose 10 mg/kg, route oral; how it was run: as §2
[10] = AUC (0 to infinity) in Sprague-Dawley rat plasma at 30 mg/kg, po; assay type: ADME, organism-based; design: time infinity, dose 30 mg/kg, route oral; how it was run: as §2
[11] = AUC (0 to infinity) in Sprague-Dawley rat plasma at 100 mg/kg, po; assay type: ADME, organism-based; design: time infinity, dose 100 mg/kg, route oral; how it was run: as §2
[12] = Cmax in Sprague-Dawley rat plasma at 3 mg/kg, po; assay type: ADME, organism-based; design: dose 3 mg/kg, route oral; how it was run: as §2
[13] = Cmax in Sprague-Dawley rat plasma at 10 mg/kg, po; assay type: ADME, organism-based; design: dose 10 mg/kg, route oral; how it was run: as §2
[14] = Cmax in Sprague-Dawley rat plasma at 30 mg/kg, po; assay type: ADME, organism-based; design: dose 30 mg/kg, route oral; how it was run: as §2
[15] = Cmax in Sprague-Dawley rat plasma at 100 mg/kg, po; assay type: ADME, organism-based; design: dose 100 mg/kg, route oral; how it was run: as §2
[16] = Half life in Sprague-Dawley rat plasma at 3 mg/kg, po; assay type: ADME, organism-based; design: dose 3 mg/kg, route oral; how it was run: as §2
[17] = Half life in Sprague-Dawley rat plasma at 10 mg/kg, po; assay type: ADME, organism-based; design: dose 10 mg/kg, route oral; how it was run: as §2
[18] = Half life in Sprague-Dawley rat plasma at 30 mg/kg, po; assay type: ADME, organism-based; design: dose 30 mg/kg, route oral; how it was run: as §2
[19] = Half life in Sprague-Dawley rat plasma at 100 mg/kg, po; assay type: ADME, organism-based; design: dose 100 mg/kg, route oral; how it was run: as §2
[20] = AUC (0 to infinity) in Sprague-Dawley rat liver at 3 mg/kg, po; assay type: ADME, organism-based; design: time infinity, dose 3 mg/kg, route oral; how it was run: as §2
[21] = AUC (0 to infinity) in Sprague-Dawley rat liver at 10 mg/kg, po; assay type: ADME, organism-based; design: time infinity, dose 10 mg/kg, route oral; how it was run: as §2
[22] = AUC (0 to infinity) in Sprague-Dawley rat liver at 30 mg/kg, po; assay type: ADME, organism-based; design: dose 30 mg/kg, route oral, time infinity; how it was run: as §2
[23] = AUC (0 to infinity) in Sprague-Dawley rat liver at 100 mg/kg, po; assay type: ADME, organism-based; design: time infinity, dose 100 mg/kg, route oral; how it was run: as §2
[24] = Cmax in Sprague-Dawley rat liver at 3 mg/kg, po; assay type: ADME, organism-based; design: dose 3 mg/kg, route oral; how it was run: as §2
[25] = Cmax in Sprague-Dawley rat liver at 10 mg/kg, po; assay type: ADME, organism-based; design: dose 10 mg/kg, route oral; how it was run: as §2
[26] = Cmax in Sprague-Dawley rat liver at 30 mg/kg, po; assay type: ADME, organism-based; design: dose 30 mg/kg, route oral; how it was run: as §2
[27] = Cmax in Sprague-Dawley rat liver at 100 mg/kg, po; assay type: ADME, organism-based; design: dose 100 mg/kg, route oral; how it was run: as §2
[28] = Half life in Sprague-Dawley rat liver at 3 mg/kg, po; assay type: ADME, organism-based; design: dose 3 mg/kg, route oral; how it was run: as §2
Mus musculus = experiment: Decrease in total food intake in 28-day diet-induced obesity C57BL/6 mouse model at 1 to 3 mg/kg, po daily for 4 weeks measured on day 4

CC(C)c1ccc(-c2ccccc2C(=O)Nc2ccc3nc(C(=O)N[C@H](C(=O)N(C)Cc4ccc(F)cc4)c4ccccc4)sc3c2)cc1
Cmax [1]: 5980 ng/mL | AUC(0-inf) [2]: 976 ng·h/mL | Cmax [3]: 22.2 ng/mL | Tmax [4]: 0.5 h | half-life [5]: 2.13 h | AUC(0-inf) [6]: 40.8 ng·h/mL | bioavailability [7]: 1.29% | AUC(0-inf) [8]: 109 ng·h/mL | AUC(0-inf) [9]: 224 ng·h/mL | AUC(0-inf) [10]: 510 ng·h/mL | AUC(0-inf) [11]: 598 ng·h/mL | Cmax [12]: 35 ng/mL | Cmax [13]: 58 ng/mL | Cmax [14]: 49.5 ng/mL | Cmax [15]: 69.5 ng/mL | half-life [16]: 2.42 h | half-life [17]: 7.91 h | half-life [18]: 10.4 h | half-life [19]: 5.44 h | AUC(0-inf) [20]: 1220 ng·h/mL | AUC(0-inf) [21]: 2640 ng·h/mL | AUC(0-inf) [22]: 3030 ng·h/mL | AUC(0-inf) [23]: 1780 ng·h/mL | Cmax [24]: 57 µg/kg | Cmax [25]: 90.1 µg/kg | Cmax [26]: 73.1 µg/kg | Cmax [27]: 84 µg/kg | half-life [28]: 10.7 h | Activity (Mus musculus): Active
